Values joined by “and” are separate entries in the source; they are usually repeats but may differ in a detail not shown here. Equal entries are not always repeated.
What was measured:
Type in all cases: toxicity, cell-based
Fibroblast [1] = experiment: Incucyte cell viability with human fibroblast; conditions: 10 µM, compound concentration 10 uM; note: filed as whole numbers so only -1 and 0 and 1 occur
Fibroblast [2] = experiment: Multiplex assay against human fibroblast; conditions: 10 µM, compound concentration 10 uM
Method in brief: (§1)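 Cells were classed with CellPathfinder machine-learning gating, first as Hoechst high-intensity objects or normal cells, then (normal cells) as healthy, pyknosed or fragmented nuclei, and finally (pyknosed cells) as mitotic or apoptotic. Staining of live cells at seeding used Hoechst33342, BioTracker Green Microtubule Cytoskeleton Dye, MitoTracker Red and Annexin V Alexa Fluor 680, with imaging on a CQ1 microscope at 37°C and 5% CO2 after compound addition. Tubulin, mitochondrial-mass and membrane-permeability phenotypes are per cents of healthy-nucleus cells.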

U2OS [3] = experiment: Multiplex assay against U2OS; conditions: human, 10 µM, compound concentration 10 uM; method in brief: as §1
HEK-293T [4] = experiment: Incucyte cell viability with HEK293T; conditions: human, 10 µM, compound concentration 10 uM; note: filed as whole numbers so only -1 and 0 and 1 occur
U2OS [5] = experiment: Incucyte cell viability with U2OS; conditions: human, 10 µM, compound concentration 10 uM; note: filed as whole numbers so only -1 and 0 and 1 occur
HEK-293T [6] = experiment: Multiplex assay against HEK293T; conditions: human, 10 µM, compound concentration 10 uM; method in brief: as §1
[7] = 0 h, replicate number 1, timepoint 0 hours
[8] = 6 h, replicate number 1, timepoint 6 hours
[9] = 12 h, replicate number 1, timepoint 12 hours
[10] = 18 h, replicate number 1, timepoint 18 hours
[11] = 24 h, replicate number 1, timepoint 24 hours

CCN1CCN(Cc2ccc(NC(=O)c3ccc(C)c(Oc4ccnc5[nH]ccc45)c3)cc2C(F)(F)F)CC1.Cl.Cl.Cl.O
Growth Rate (Fibroblast [1]; [7]): 0 | Growth Rate (Fibroblast [1]; [8]): 1 | Growth Rate (Fibroblast [1]; [9]): 0 | Growth Rate (Fibroblast [1]; [10]): 0 | Growth Rate (Fibroblast [1]; [11]): 0 | Population Apoptotic (%) (Fibroblast [2]; 12 h, replicate 1): 75% and 44% | Population Fragmented Nuclei (%) (Fibroblast [2]; 12 h, replicate 1): 42% and 25% | Population Healthy Nuclei (%) (Fibroblast [2]; 12 h, replicate 1): 42% and 50% | Population Hoechst High Intensity Objects (%) (Fibroblast [2]; 12 h, replicate 1): 20% | Population Membrane Permeable-Phenotype (%) (Fibroblast [2]; 12 h, replicate 1): 6% and 2% | Population Mitochondria Different-Phenotype (%) (Fibroblast [2]; 12 h, replicate 1): 8% | Population Mitotic Cells (%) (Fibroblast [2]; 12 h, replicate 1): 25% and 55% | Population Normal (%) (Fibroblast [2]; 12 h, replicate 1): 79% | Population Pyknosed Nuclei (%) (Fibroblast [2]; 12 h, replicate 1): 14% and 25% | Population Tubulin-Different-Phenotype (%) (Fibroblast [2]; 12 h, replicate 1): 13% and 25% | Total Cell Count (Fibroblast [2]; 12 h, replicate 1): 169 and 323 | Population Fragmented Nuclei (%) (Fibroblast [2]; 12 h, replicate 2): 74% and 45% | Population Healthy Nuclei (%) (Fibroblast [2]; 12 h, replicate 2): 23% and 34% | Population Hoechst High Intensity Objects (%) (Fibroblast [2]; 12 h, replicate 2): 36% and 41% | Population Membrane Permeable-Phenotype (%) (Fibroblast [2]; 12 h, replicate 2): 18% and 0% | Population Mitochondria Different-Phenotype (%) (Fibroblast [2]; 12 h, replicate 2): 0% and 12% | Population Mitotic Cells (%) (Fibroblast [2]; 12 h, replicate 2): 100% and 44% | Population Normal (%) (Fibroblast [2]; 12 h, replicate 2): 63% and 58% | Population Tubulin-Different-Phenotype (%) (Fibroblast [2]; 12 h, replicate 2): 18% and 37% | Total Cell Count (Fibroblast [2]; 12 h, replicate 2): 74 and 79 | Population Apoptotic (%) (Fibroblast [2]; 24 h, replicate 1): 76% and 41% | Population Fragmented Nuclei (%) (Fibroblast [2]; 24 h, replicate 1): 45% and 29% | Population Healthy Nuclei (%) (Fibroblast [2]; 24 h, replicate 1): 46% | Population Hoechst High Intensity Objects (%) (Fibroblast [2]; 24 h, replicate 1): 23% and 52% | Population Membrane Permeable-Phenotype (%) (Fibroblast [2]; 24 h, replicate 1): 5% and 2% | Population Mitochondria Different-Phenotype (%) (Fibroblast [2]; 24 h, replicate 1): 13% and 14% | Population Mitotic Cells (%) (Fibroblast [2]; 24 h, replicate 1): 23% and 58% | Population Normal (%) (Fibroblast [2]; 24 h, replicate 1): 76% and 47% | Population Pyknosed Nuclei (%) (Fibroblast [2]; 24 h, replicate 1): 8% and 23% | Population Tubulin-Different-Phenotype (%) (Fibroblast [2]; 24 h, replicate 1): 20% and 32% | Total Cell Count (Fibroblast [2]; 24 h, replicate 1): 210 and 306 | Population Apoptotic (%) (Fibroblast [2]; 24 h, replicate 2): 50% and 30% | Population Fragmented Nuclei (%) (Fibroblast [2]; 24 h, replicate 2): 59% and 50% | Population Healthy Nuclei (%) (Fibroblast [2]; 24 h, replicate 2): 36% and 19% | Population Hoechst High Intensity Objects (%) (Fibroblast [2]; 24 h, replicate 2): 38% and 40% | Population Mitotic Cells (%) (Fibroblast [2]; 24 h, replicate 2): 50% and 69% | Population Normal (%) (Fibroblast [2]; 24 h, replicate 2): 61% and 60% | Population Tubulin-Different-Phenotype (%) (Fibroblast [2]; 24 h, replicate 2): 41% and 50% | Total Cell Count (Fibroblast [2]; 24 h, replicate 2): 76 and 70 | Population Apoptotic (%) (U2OS [3]; 12 h, replicate 1): 66% and 38% | Population Healthy Nuclei (%) (U2OS [3]; 12 h, replicate 1): 34% and 87% | Population Hoechst High Intensity Objects (%) (U2OS [3]; 12 h, replicate 1): 7% and 4% | Population Membrane Permeable-Phenotype (%) (U2OS [3]; 12 h, replicate 1): 18% and 17% | Population Mitotic Cells (%) (U2OS [3]; 12 h, replicate 1): 33% and 61% | Population Normal (%) (U2OS [3]; 12 h, replicate 1): 92% and 95% | Total Cell Count (U2OS [3]; 12 h, replicate 1): 219 and 182 | Population Fragmented Nuclei (%) (U2OS [3]; 12 h, replicate 2): 17% and 9% | Population Healthy Nuclei (%) (U2OS [3]; 12 h, replicate 2): 40% and 83% | Population Hoechst High Intensity Objects (%) (U2OS [3]; 12 h, replicate 2): 14% and 11% | Population Membrane Permeable-Phenotype (%) (U2OS [3]; 12 h, replicate 2): 20% and 10% | Population Mitotic Cells (%) (U2OS [3]; 12 h, replicate 2): 30% and 87% | Population Normal (%) (U2OS [3]; 12 h, replicate 2): 85% and 88% | Population Pyknosed Nuclei (%) (U2OS [3]; 12 h, replicate 2): 42% | Total Cell Count (U2OS [3]; 12 h, replicate 2): 113 and 91 | Population Apoptotic (%) (U2OS [3]; 24 h, replicate 1): 37% | Population Normal (%) (U2OS [3]; 24 h, replicate 1): 79% and 98% | Population Pyknosed Nuclei (%) (U2OS [3]; 24 h, replicate 1): 10% | Population Tubulin-Different-Phenotype (%) (U2OS [3]; 24 h, replicate 1): 10% | Total Cell Count (U2OS [3]; 24 h, replicate 1): 255 and 248 | Population Apoptotic (%) (U2OS [3]; 24 h, replicate 2): 90% and 58% | Population Fragmented Nuclei (%) (U2OS [3]; 24 h, replicate 2): 16% and 11% | Population Hoechst High Intensity Objects (%) (U2OS [3]; 24 h, replicate 2): 23% and 18% | Population Normal (%) (U2OS [3]; 24 h, replicate 2): 76% and 81% | Total Cell Count (U2OS [3]; 24 h, replicate 2): 133 and 117 | Growth Rate (HEK-293T [4]; 0 h, replicate number 2, timepoint 0 hours): 0 | Growth Rate (HEK-293T [4]; [8]): 0 | Growth Rate (HEK-293T [4]; [9]): 0 | Growth Rate (HEK-293T [4]; [10]): 0 | Growth Rate (HEK-293T [4]; [11]): 0 | Growth Rate (U2OS [5]; [7]): 0 | Growth Rate (U2OS [5]; [8]): 0 | Growth Rate (U2OS [5]; 6 h, replicate number 2, timepoint 6 hours): 1 | Growth Rate (U2OS [5]; [9]): 0 | Growth Rate (U2OS [5]; [10]): 0 | Growth Rate (U2OS [5]; [11]): 0 | Population Apoptotic (%) (HEK-293T [6]; 12 h, replicate 1): 19% and 50% | Population Fragmented Nuclei (%) (HEK-293T [6]; 12 h, replicate 1): 21% and 19% | Population Healthy Nuclei (%) (HEK-293T [6]; 12 h, replicate 1): 47% and 20% | Population Hoechst High Intensity Objects (%) (HEK-293T [6]; 12 h, replicate 1): 20% and 25% | Population Membrane Permeable-Phenotype (%) (HEK-293T [6]; 12 h, replicate 1): 5% and 7% | Population Mitotic Cells (%) (HEK-293T [6]; 12 h, replicate 1): 80% and 49% | Population Normal (%) (HEK-293T [6]; 12 h, replicate 1): 79% and 74% | Population Pyknosed Nuclei (%) (HEK-293T [6]; 12 h, replicate 1): 31% and 60% | Total Cell Count (HEK-293T [6]; 12 h, replicate 1): 451 and 581 | Population Fragmented Nuclei (%) (HEK-293T [6]; 12 h, replicate 2): 3% and 6% | Population Healthy Nuclei (%) (HEK-293T [6]; 12 h, replicate 2): 66% and 86% | Population Hoechst High Intensity Objects (%) (HEK-293T [6]; 12 h, replicate 2): 5% and 2% | Population Membrane Permeable-Phenotype (%) (HEK-293T [6]; 12 h, replicate 2): 2% and 1% | Population Mitotic Cells (%) (HEK-293T [6]; 12 h, replicate 2): 47% and 87% | Population Normal (%) (HEK-293T [6]; 12 h, replicate 2): 94% and 97% | Total Cell Count (HEK-293T [6]; 12 h, replicate 2): 837 and 1347 | Population Fragmented Nuclei (%) (HEK-293T [6]; 24 h, replicate 1): 21% and 23% | Population Healthy Nuclei (%) (HEK-293T [6]; 24 h, replicate 1): 25% and 58% | Population Hoechst High Intensity Objects (%) (HEK-293T [6]; 24 h, replicate 1): 29% and 13% | Population Membrane Permeable-Phenotype (%) (HEK-293T [6]; 24 h, replicate 1): 8% and 7% | Population Normal (%) (HEK-293T [6]; 24 h, replicate 1): 70% and 86% | Total Cell Count (HEK-293T [6]; 24 h, replicate 1): 528 and 497 | Population Healthy Nuclei (%) (HEK-293T [6]; 24 h, replicate 2): 71% and 83% | Population Hoechst High Intensity Objects (%) (HEK-293T [6]; 24 h, replicate 2): 6% and 5% | Population Membrane Permeable-Phenotype (%) (HEK-293T [6]; 24 h, replicate 2): 1% and 3% | Population Mitotic Cells (%) (HEK-293T [6]; 24 h, replicate 2): 32% and 91% | Population Normal (%) (HEK-293T [6]; 24 h, replicate 2): 93% and 94% | Total Cell Count (HEK-293T [6]; 24 h, replicate 2): 779 and 2092
